Source: ChEMBL document CHEMBL2390836, “Synthesis and antitumor activities of naturally occurring oleanolic acid triterpenoid saponins and their derivatives” (Eur J Med Chem, 2013)

Legend:
Assay type in all cases: functional, cell-based
A-375 = assay: Cytotoxicity against human A375 cells after 72 hrs by sulforhodamine B assay; details: A-375, 72 h
In short: (§1)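 Cells seeded in 96-well plates and exposed in triplicate to a concentration gradient at 37 °C for 72 h. Total protein staining with sulforhodamine B was the read-out. IC50 was calculated by the Logit method from at least three independent experiments.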

A549 = assay: Cytotoxicity against human A549 cells after 72 hrs by sulforhodamine B assay; details: A549, 72 h; in short: as §1
HL-60 = assay: Cytotoxicity against human HL60 cells after 72 hrs by MTT assay; details: HL-60, 72 h
In short: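 HL-60 human promyelocytic leukemia cells were plated in 96 wells and treated in triplicate with graded concentrations at 37 °C for 72 h. Viability was read by MTT reduction. IC50 was obtained by the Logit method from at least three independent experiments.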

Row | SMILES | IC50 (A-375) [µM] | IC50 (A549) [µM] | IC50 (HL-60) [µM]
1 | C[C@@H]1O[C@@H](O[C@@H]2[C@@H](O)[C@H](C)O[C@@H](O[C@H]3[C@H](O[C@H]4CC[C@]5(C)[C@H]6CC=C7[C@@H]8CC(C)(C)CC[C@]8(C(=O)O)CC[C@@]7(C)[C@]6(C)CC[C@H]5C4(C)C)OC[C@@H](O)[C@@H]3O)[C@@H]2O)[C@H](O)[C@H](O)[C@H]1O | 8.4 | 16.2 | 9.3
2 | C[C@@H]1O[C@@H](O[C@H]2[C@H](O[C@H]3CC[C@]4(C)[C@H]5CC=C6[C@@H]7CC(C)(C)CC[C@]7(C(=O)O)CC[C@@]6(C)[C@]5(C)CC[C@H]4C3(C)C)OC[C@@H](O)[C@@H]2O)[C@H](O)[C@H](O)[C@H]1O | 5 | 10.7 | 3.6
3 | C[C@@H]1O[C@@H](O[C@H]2[C@@H](O[C@H]3CC[C@]4(C)[C@H]5CC=C6[C@@H]7CC(C)(C)CC[C@]7(C(=O)O)CC[C@@]6(C)[C@]5(C)CC[C@H]4C3(C)C)OC[C@H](O)[C@@H]2O)[C@H](O)[C@H](O)[C@H]1O | > 20 | > 20 | > 20
4 | C[C@@H]1O[C@@H](O[C@H]2[C@H](O[C@H]3CC[C@]4(C)[C@H]5CC=C6[C@@H]7CC(C)(C)CC[C@]7(C(=O)O)CC[C@@]6(C)[C@]5(C)CC[C@H]4C3(C)C)O[C@H](CO)[C@H](O)[C@@H]2O)[C@H](O)[C@H](O)[C@H]1O | 5.1 | 12.4 | 2.5
5 | C[C@@H]1O[C@@H](O[C@H]2[C@@H](O)[C@@H](CO)O[C@@H](O[C@H]3CC[C@]4(C)[C@H]5CC=C6[C@@H]7CC(C)(C)CC[C@]7(C(=O)O)CC[C@@]6(C)[C@]5(C)CC[C@H]4C3(C)C)[C@@H]2O)[C@H](O)[C@H](O)[C@H]1O | 15.4 | 15.2 | > 20
6 | C[C@@H]1O[C@@H](O[C@H]2[C@H]3OC(c4ccccc4)OC[C@H]3O[C@@H](O[C@H]3CC[C@]4(C)[C@H]5CC=C6[C@@H]7CC(C)(C)CC[C@]7(C(=O)O)CC[C@@]6(C)[C@]5(C)CC[C@H]4C3(C)C)[C@@H]2O[C@@H]2O[C@@H](C)[C@H](O)[C@@H](O)[C@H]2O)[C@H](O)[C@H](O)[C@H]1O (some centres undefined) | > 20 | > 20 | > 20
7 | C[C@@H]1O[C@@H](O[C@H]2[C@H](O[C@H]3CC[C@]4(C)[C@H]5CC=C6[C@@H]7CC(C)(C)CC[C@]7(C(=O)O)CC[C@@]6(C)[C@]5(C)CC[C@H]4C3(C)C)O[C@H](CO)[C@@H](O)[C@@H]2O)[C@H](O)[C@H](O)[C@H]1O | 11.6 | 23.5 | 12.9
8 | C[C@@H]1O[C@@H](O[C@@H]2[C@@H](O)[C@H](O[C@H]3CC[C@]4(C)[C@H]5CC=C6[C@@H]7CC(C)(C)CC[C@]7(C(=O)O)CC[C@@]6(C)[C@]5(C)CC[C@H]4C3(C)C)O[C@H](CO)[C@H]2O)[C@H](O)[C@H](O)[C@H]1O | > 20 | > 20 | > 20
9 | C[C@@H]1O[C@@H](O[C@H]2[C@H](O[C@H]3CC[C@]4(C)[C@H]5CC=C6[C@@H]7CC(C)(C)CC[C@]7(C(=O)O)CC[C@@]6(C)[C@]5(C)CC[C@H]4C3(C)C)O[C@H](CO)[C@@H](O)[C@@H]2O[C@@H]2O[C@@H](C)[C@H](O)[C@@H](O)[C@H]2O)[C@H](O)[C@H](O)[C@H]1O | > 20 | > 20 | > 20
10 | C[C@@H]1O[C@@H](O[C@H]2[C@H](O[C@H]3CC[C@]4(C)[C@H]5CC=C6[C@@H]7CC(C)(C)CC[C@]7(C(=O)O[C@@H]7O[C@H](CO[C@@H]8O[C@H](CO)[C@@H](O[C@@H]9O[C@@H](C)[C@H](O)[C@@H](O)[C@H]9O)[C@H](O)[C@H]8O)[C@@H](O)[C@H](O)[C@H]7O)CC[C@@]6(C)[C@]5(C)CC[C@H]4C3(C)C)OC[C@@H](O)[C@@H]2O)[C@H](O)[C@H](O)[C@H]1O | 7.3 | 10.5 | 3.2
11 | C[C@@H]1O[C@@H](O[C@H]2[C@H](O)[C@@H](O)[C@H](OC[C@H]3O[C@@H](OC(=O)[C@]45CCC(C)(C)C[C@H]4C4=CC[C@@H]6[C@@]7(C)CC[C@H](O[C@@H]8OC[C@@H](O)[C@H](O)[C@H]8O)C(C)(C)[C@@H]7CC[C@@]6(C)[C@]4(C)CC5)[C@H](O)[C@@H](O)[C@@H]3O)O[C@@H]2CO)[C@H](O)[C@H](O)[C@H]1O | 13.5 | 11.9 | 5.7
12 | C[C@@H]1O[C@@H](O[C@H]2[C@H](O[C@H]3CC[C@]4(C)[C@H]5CC=C6[C@@H]7CC(C)(C)CC[C@]7(C(=O)O)CC[C@@]6(C)[C@]5(C)CC[C@H]4C3(C)C)OC[C@@H](O)[C@@H]2O)[C@H](O)[C@H](O[C@@H]2O[C@H](CO)[C@@H](O)[C@H](O)[C@H]2O)[C@H]1O | 5.5 | 14.7 | 4.6
13 | C[C@@H]1O[C@H](O[C@H]2[C@H](O[C@H]3CC[C@]4(C)[C@H]5CC=C6[C@@H]7CC(C)(C)CC[C@]7(C(=O)O)CC[C@@]6(C)[C@]5(C)CC[C@H]4C3(C)C)OC[C@H](O)[C@@H]2O)[C@H](O)[C@H](O)[C@H]1O | 7.7 | 17.5 | 4.2
14 | C[C@@H]1O[C@@H](O[C@H]2[C@H](O[C@H]3CC[C@]4(C)[C@H]5CC=C6[C@@H]7CC(C)(C)CC[C@]7(C(=O)O)CC[C@@]6(C)[C@]5(C)CC[C@H]4C3(C)C)OC[C@H](O)[C@@H]2O)[C@H](O)[C@H](O[C@@H]2OC[C@@H](O)[C@H](O)[C@H]2O)[C@H]1O | 8.9 | 15.4 | 3.4
15 | C[C@@H]1O[C@@H](O[C@H]2[C@H](O[C@H]3CC[C@]4(C)[C@H]5CC=C6[C@@H]7CC(C)(C)CC[C@]7(C(=O)O)CC[C@@]6(C)[C@]5(C)CC[C@H]4C3(C)C)OC[C@@H](O)[C@@H]2O)[C@H](O)[C@H](O[C@@H]2OC[C@@H](O)[C@H](O)[C@H]2O)[C@H]1O | 6.3 | 11.5 | 4.5
16 | C[C@@H]1O[C@@H](O[C@H]2[C@H](O[C@H]3CC[C@]4(C)[C@H]5CC=C6[C@@H]7CC(C)(C)CC[C@]7(C(=O)O)CC[C@@]6(C)[C@]5(C)CC[C@H]4C3(C)C)OC[C@@H](O)[C@@H]2O)[C@H](O)[C@H](O[C@@H]2O[C@H](CO)[C@@H](O[C@@H]3O[C@H](CO)[C@@H](O)[C@H](O)[C@H]3O)[C@H](O)[C@H]2O)[C@H]1O | 6.1 | 7.8 | 2.5
17 | C[C@@H]1O[C@@H](O[C@H]2[C@H](O[C@H]3CC[C@]4(C)[C@H]5CC=C6[C@@H]7CC(C)(C)CC[C@]7(C(=O)O[C@@H]7O[C@H](CO[C@@H]8O[C@H](CO)[C@@H](O)[C@H](O)[C@H]8O)[C@@H](O)[C@H](O)[C@H]7O)CC[C@@]6(C)[C@]5(C)CC[C@H]4C3(C)C)OC[C@@H](O)[C@@H]2O)[C@H](O)[C@H](O[C@@H]2O[C@H](CO)[C@@H](O[C@@H]3O[C@H](CO)[C@@H](O)[C@H](O)[C@H]3O)[C@H](O)[C@H]2O)[C@H]1O | > 20 | > 20 | > 20
18 | C[C@@H]1O[C@@H](O[C@H]2[C@H](O[C@H]3CC[C@]4(C)[C@H]5CC=C6[C@@H]7CC(C)(C)CC[C@]7(C(=O)O)CC[C@@]6(C)[C@]5(C)CC[C@H]4C3(C)C)OC[C@H](O)[C@@H]2O)[C@H](O)[C@H](O[C@@H]2O[C@H](CO)[C@@H](O[C@@H]3O[C@H](CO)[C@@H](O)[C@H](O)[C@H]3O)[C@H](O)[C@H]2O)[C@H]1O | 5.9 | 7.9 | 3.5
19 | C[C@@H]1O[C@@H](O[C@H]2[C@H](O[C@H]3CC[C@]4(C)[C@H]5CC=C6[C@@H]7CC(C)(C)CC[C@]7(C(=O)O)CC[C@@]6(C)[C@]5(C)CC[C@H]4C3(C)C)OC[C@H](O)[C@@H]2O)[C@H](O)[C@H](O[C@@H]2O[C@H](CO)[C@@H](O)[C@H](O)[C@H]2O)[C@H]1O | 12.1 | 16.7 | 6.1
20 | C[C@@H]1O[C@@H](O[C@H]2[C@H](O[C@H]3CC[C@]4(C)[C@H]5CC=C6[C@@H]7CC(C)(C)CC[C@]7(C(=O)O)CC[C@@]6(C)[C@]5(C)CC[C@H]4C3(C)C)OC[C@H](O)[C@@H]2O)[C@H](O)[C@H](O)[C@H]1O | 8.4 | 15.8 | 9.2
21 | C[C@@H]1O[C@@H](O[C@H]2[C@H](O[C@H]3CC[C@]4(C)[C@H]5CC=C6[C@@H]7CC(C)(C)CC[C@]7(C(=O)O)CC[C@@]6(C)[C@]5(C)CC[C@H]4C3(C)C)OC[C@H](O)[C@@H]2O)[C@H](O)[C@H](O[C@@H]2OC[C@@H](O[C@@H]3O[C@H](CO)[C@@H](O)[C@H](O)[C@H]3O)[C@H](O)[C@H]2O)[C@H]1O | 22.1 | > 20 | 4.2
22 | CC1(C)CC[C@]2(C(=O)O)CC[C@]3(C)C(=CC[C@@H]4[C@@]5(C)CC[C@H](O[C@@H]6O[C@H](CO)[C@H](O)[C@H](O)[C@H]6O[C@@H]6O[C@H](CO)[C@@H](O)[C@H](O)[C@H]6O)C(C)(C)[C@@H]5CC[C@]43C)[C@@H]2C1 | 9.7 | 17.9 | 10.1
23 | C[C@@H]1O[C@@H](O[C@H]2[C@H](O[C@H]3CC[C@]4(C)[C@H]5CC=C6[C@@H]7CC(C)(C)CC[C@]7(C(=O)O)CC[C@@]6(C)[C@]5(C)CC[C@H]4C3(C)C)OC[C@H](O[C@@H]3O[C@H](CO)[C@@H](O)[C@H](O)[C@H]3O)[C@@H]2O)[C@H](O)[C@H](O[C@@H]2O[C@H](CO)[C@@H](O[C@@H]3O[C@H](CO)[C@@H](O)[C@H](O)[C@H]3O)[C@H](O)[C@H]2O)[C@H]1O | 3.5 | 6.2 | 3.1
